In ChEMBL document CHEMBL1139141, “Structure-based design of benzylamino-acridine compounds as G-quadruplex DNA telomere targeting agents” (Bioorg Med Chem Lett, 2007):

Tests used:
[1] = test system: MCF7; assay: Growth inhibition of human MCF7 cells by SRB assay; type: functional, cell-based
[2] = species: Homo sapiens; assay: Effect on human G-quadruplex DNA stability by FRET assay
How it was run: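 Oligonucleotide F21T (21-mer d[GGG(TTAGGG)3], donor–acceptor end-labelled) annealed at 400 nM in 50 mM KCl, 10 mM cacodylic acid pH 7.4 (92° 2 min, cooled over 4 h); 200 nM final with ligand 0.10–10.00 µM. Fluorescence read at 0.5° steps, 30–100° at 1°/min, excitation 450–495, detection 515–545 nm; ΔTm from melting, triplicate.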

[3] = biological target: Telomerase reverse transcriptase (Homo sapiens, UniProt O14746); assay: Inhibition of human telomerase by TRAP assay
How it was run: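 Modified TRAP using A2780 ovarian carcinoma cell extract (1 µg protein) in 20 mM Tris-HCl pH 8.3, 68 mM KCl, 1.5 mM MgCl2, 1 mM EGTA, 0.05% Tween 20, 125 µM dNTPs, TS primer; 10 min at 30° with or without drug, heat-inactivated, then ACX primer PCR, 33 cycles. SYBR Green-stained PAGE products quantified by fluorescence; telEC50, triplicate.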

[4] = test system: DU-145; assay: Growth inhibition of human DU145 cells by SRB assay; type: functional, cell-based
[5] = test system: A549; assay: Growth inhibition of human A549 cells by SRB assay; type: functional, cell-based

Telomerase reverse transcriptase, sequence (O14746 whole entry): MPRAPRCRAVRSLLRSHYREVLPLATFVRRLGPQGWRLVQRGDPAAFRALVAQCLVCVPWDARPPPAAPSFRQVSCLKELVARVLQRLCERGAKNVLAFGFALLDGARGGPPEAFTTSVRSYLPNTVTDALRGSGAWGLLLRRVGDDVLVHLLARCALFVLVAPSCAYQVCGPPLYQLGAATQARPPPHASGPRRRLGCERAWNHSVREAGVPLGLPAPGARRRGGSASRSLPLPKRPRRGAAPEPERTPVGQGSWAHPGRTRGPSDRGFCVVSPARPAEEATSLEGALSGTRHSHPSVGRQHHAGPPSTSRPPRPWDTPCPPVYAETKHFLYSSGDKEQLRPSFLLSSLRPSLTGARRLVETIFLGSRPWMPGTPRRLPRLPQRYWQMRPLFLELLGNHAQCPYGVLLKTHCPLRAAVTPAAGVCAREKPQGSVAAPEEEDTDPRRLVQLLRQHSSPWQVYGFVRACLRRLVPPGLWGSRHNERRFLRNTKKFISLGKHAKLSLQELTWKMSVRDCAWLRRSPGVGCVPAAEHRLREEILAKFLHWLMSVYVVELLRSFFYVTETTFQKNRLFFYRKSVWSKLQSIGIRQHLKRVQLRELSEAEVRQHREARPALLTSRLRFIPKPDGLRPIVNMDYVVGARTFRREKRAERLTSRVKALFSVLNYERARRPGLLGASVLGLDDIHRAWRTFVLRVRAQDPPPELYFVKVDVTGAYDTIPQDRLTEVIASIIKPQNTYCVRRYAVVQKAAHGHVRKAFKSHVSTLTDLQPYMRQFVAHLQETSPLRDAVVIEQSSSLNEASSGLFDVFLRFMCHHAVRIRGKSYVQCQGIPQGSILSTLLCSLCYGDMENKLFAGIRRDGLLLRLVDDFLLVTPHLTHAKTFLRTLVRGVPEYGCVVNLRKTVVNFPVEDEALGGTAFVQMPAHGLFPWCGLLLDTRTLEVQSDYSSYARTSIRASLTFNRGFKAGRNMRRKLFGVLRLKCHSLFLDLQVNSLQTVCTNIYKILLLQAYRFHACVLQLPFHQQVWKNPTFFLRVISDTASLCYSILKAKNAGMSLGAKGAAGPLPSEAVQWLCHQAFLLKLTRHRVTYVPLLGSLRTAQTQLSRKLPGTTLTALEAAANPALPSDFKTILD

## O=C(CCN1CCCC1)Nc1ccc2c(NCc3cc(F)cc(C(F)(F)F)c3)c3ccc(NC(=O)CCN4CCCC4)cc3nc2c1
[1]
  IC50: 1 µM
[2]
  ΔTm: 30.5 °C
[3]
  EC50: 0.24 µM
[4]
  IC50: 2.53 µM
[5]
  IC50: 2 µM

## O=C(CCN1CCCCC1)Nc1ccc2c(NCc3ccc(F)c(F)c3)c3ccc(NC(=O)CCN4CCCCC4)cc3nc2c1
[1]
  IC50: 0.52 µM
[2]
  ΔTm: 26.5 °C
[3]
  EC50: 0.88 µM
[4]
  IC50: 2.25 µM
[5]
  IC50: 1.2 µM

## Cc1cccc(CNc2c3ccc(NC(=O)CCN4CCCC4)cc3nc3cc(NC(=O)CCN4CCCC4)ccc23)c1
[1]
  IC50: 3 µM
[2]
  ΔTm: 29.5 °C
[3]
  EC50: 1 µM
[4]
  IC50: 10 µM
[5]
  IC50: 1.19 µM

## O=C(CCN1CCCC1)Nc1ccc2c(NCc3cc(C(F)(F)F)cc(C(F)(F)F)c3)c3ccc(NC(=O)CCN4CCCC4)cc3nc2c1
[1]
  IC50: 1.07 µM
[2]
  ΔTm: 27.5 °C
[3]
  EC50: 0.86 µM
[4]
  IC50: 2.61 µM
[5]
  IC50: 6.3 µM

## Cc1cccc(CNc2c3ccc(NC(=O)CCN4CCCCC4)cc3nc3cc(NC(=O)CCN4CCCCC4)ccc23)c1
[1]
  IC50: 0.46 µM
[2]
  ΔTm: 31 °C
[3]
  EC50: 0.23 µM
[4]
  IC50: 0.77 µM
[5]
  IC50: 0.5 µM

## COc1cc(CNc2c3ccc(NC(=O)CCN4CCCC4)cc3nc3cc(NC(=O)CCN4CCCC4)ccc23)cc(OC)c1
[1]
  IC50: 3.72 µM
[2]
  ΔTm: 32.5 °C
[3]
  EC50: 0.35 µM
[4]
  IC50: 10.4 µM
[5]
  IC50: 4.57 µM

## CN(C)c1ccc(Nc2c3ccc(NC(=O)CCN4CCCC4)cc3nc3cc(NC(=O)CCN4CCCC4)ccc23)cc1
[1]
  IC50: 2.53 µM
[2]
  ΔTm: 28 °C
[3]
  EC50: 0.12 µM
[4]
  IC50: 2.3 µM
[5]
  IC50: 2.42 µM

## COc1cc(CNc2c3ccc(NC(=O)CCN4CCCCC4)cc3nc3cc(NC(=O)CCN4CCCCC4)ccc23)cc(OC)c1
[1]
  IC50: 0.2 µM
[2]
  ΔTm: 30 °C
[3]
  EC50: 0.44 µM
[4]
  IC50: 0.47 µM
[5]
  IC50: 0.37 µM

## CN(C)c1ccc(Nc2c3ccc(NC(=O)CCN4CCCCC4)cc3nc3cc(NC(=O)CCN4CCCCC4)ccc23)cc1
[1]
  IC50: 0.54 µM
[2]
  ΔTm: 21 °C
[3]
  EC50: 0.36 µM
[4]
  IC50: 2.57 µM
[5]
  IC50: 2 µM

## Cc1cccc(CNc2c3ccc(NC(=O)CCN4CCC(C)CC4)cc3nc3cc(NC(=O)CCN4CCC(C)CC4)ccc23)c1
[1]
  IC50: 0.58 µM
[2]
  ΔTm: 24 °C
[3]
  EC50: 0.39 µM
[4]
  IC50: 0.63 µM
[5]
  IC50: 0.57 µM

## O=C(CCN1CCCC1)Nc1ccc2c(NCc3ccc(F)c(F)c3)c3ccc(NC(=O)CCN4CCCC4)cc3nc2c1
[1]
  IC50: 2.26 µM
[2]
  ΔTm: 29.5 °C
[3]
  EC50: 0.03 µM
[4]
  IC50: 9.75 µM
[5]
  IC50: 2.11 µM
